Source: ChEMBL document CHEMBL1156597, “Structure-activity relationship of kahalalide F synthetic analogues” (J Med Chem, 2008)

Assays:
HeLa = assay: Cytotoxicity against human HeLa cells after 48 hrs by SRB assay; format: functional; conditions: for CC50: read-out: LC50 (the source's name)
Outline: (§1)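 Cells grown in RPMI 1640 with 10% FBS and penicillin/streptomycin at 37 °C and 5% CO₂, trypsinized, then seeded at 5 × 10³/well. After 18 h drug-free attachment, samples in DMSO/EtOH/PBS (0.5:0.5:99) were added for 48 h continuous exposure. Cells were fixed with cold TCA (1 h, 4 °C) and stained with SRB (10 min). Tris-solubilized stain read at 490 nm. Triplicate wells, mean ± SD; GI₅₀ derived.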

K562 = assay: Cytotoxicity against human K562 cells after 48 hrs by SRB assay; format: functional; conditions: K562, 48 h; for CC50: read-out: LC50 (the source's name); outline: as §1
PANC-1 = assay: Cytotoxicity against human PANC1 cells after 48 hrs by SRB assay; format: functional; conditions: PANC-1, 48 h; for CC50: read-out: LC50 (the source's name); outline: as §1
[1] = Cytotoxicity against human IGROV cells after 48 hrs by SRB assay; format: functional; conditions: for CC50: read-out: LC50 (the source's name); outline: as §1
HT-29 = assay: Cytotoxicity against human HT29 cells after 48 hrs by SRB assay; format: functional, cell-based; conditions: Homo sapiens, HT-29, 48 h; for CC50: read-out: LC50 (the source's name); outline: as §1
LoVo [2] = assay: Cytotoxicity against human doxorubicin resistant LoVo cells after 48 hrs by SRB assay; format: functional; conditions: for CC50: read-out: LC50 (the source's name); outline: as §1
[3] = Cytotoxicity against human HeLa-APL cells after 48 hrs by SRB assay; format: functional; outline: as §1
LoVo [4] = assay: Cytotoxicity against human LoVo cells after 48 hrs by SRB assay; format: functional; conditions: for CC50: read-out: LC50 (the source's name)
[5] = Cytotoxicity against human IGROV-ET cells after 48 hrs by SRB assay; format: functional; conditions: for CC50: read-out: LC50 (the source's name); outline: as §1
SK-BR-3 = assay: Cytotoxicity against human SKBR3 cells after 48 hrs by SRB assay; format: functional; conditions: SK-BR-3, 48 h; for CC50: read-out: LC50 (the source's name); outline: as §1
A549 = assay: Cytotoxicity against human A549 cells after 48 hrs by SRB assay; format: functional, cell-based; conditions: Homo sapiens, A549, 48 h; for GI50: read-out: GI50; outline: as §1
DU-145 = assay: Cytotoxicity against human DU145 cells after 48 hrs by SRB assay; format: functional, cell-based; conditions: Homo sapiens, DU-145, 48 h; for CC50: read-out: LC50 (the source's name); outline: as §1
SK-MEL-28 = assay: Cytotoxicity against human SK-MEL-28 cells after 48 hrs by SRB assay; format: functional, cell-based; conditions: Homo sapiens, SK-MEL-28, 48 h; for CC50: read-out: LC50 (the source's name); for GI50: read-out: GI50; outline: as §1
LNCaP = assay: Cytotoxicity against human LNcaP cells after 48 hrs by SRB assay; format: functional; conditions: for CC50: read-out: LC50 (the source's name); outline: as §1

SMILES: C/C=C1\NC(=O)[C@H](Cc2ccccc2)NC(=O)[C@@H](C(C)C)NC(=O)[C@@H]([C@H](C)CC)NC(=O)[C@H](NC(=O)[C@H](NC(=O)[C@H](CCCN)NC(=O)[C@H]2CCCN2C(=O)[C@H](NC(=O)[C@@H](NC(=O)[C@H](NC(=O)[C@H](NC(=O)CCCC(C)C)C(C)C)[C@@H](C)O)C(C)C)C(C)C)[C@H](C)CC)[C@H](C)OC(=O)[C@H](C(C)C)NC1=O
- CC50 (HeLa): 1.92 µM
- GI50 (K562): 1.93 µM
- TGI (K562): 1.93 µM
- CC50 (K562): 1.93 µM
- CC50 (PANC-1): 1.77 µM
- CC50 [1]: 0.791 µM
- CC50 (HT-29): 4.71 µM
- CC50 (LoVo [2]): 22.3 µM
- LC50 (concentration giving 50% net cell kill) [3]: 1.8 µM
- TGI (LoVo [4]): 8.96 µM
- CC50 (LoVo [4]): 4.75 µM
- CC50 [5]: 1.05 µM
- CC50 (SK-BR-3): 1.14 µM
- LC50 (A549): 1.81 µM
- CC50 (DU-145): 1.46 µM
- CC50 (SK-MEL-28): 1.62 µM
- CC50 (LNCaP): 1.49 µM

SMILES: C/C=C1\NC(=O)[C@H](Cc2ccccc2)NC(=O)[C@@H](C(C)C)NC(=O)[C@@H]([C@H](C)CC)NC(=O)[C@H](NC(=O)[C@H](NC(=O)[C@H](CCCN)NC(=O)[C@H]2CCCN2C(=O)[C@H](NC(=O)[C@@H](NC(=O)[C@@H](NC(=O)[C@H](NC(=O)C2CCC(C)CC2)C(C)C)[C@@H](C)O)C(C)C)C(C)C)[C@H](C)CC)[C@H](C)OC(=O)[C@H](C(C)C)NC1=O (some centres not stated)
- GI50 (HeLa): 0.904 µM
- TGI (HeLa): 0.897 µM
- CC50 (HeLa): 0.892 µM
- CC50 (K562): 1.81 µM
- GI50 (PANC-1): 2.66 µM
- TGI (PANC-1): 4.53 µM
- CC50 (PANC-1): 2.3 µM
- GI50 [1]: 0.477 µM
- GI50 ([1]; read-out: GI50): 0.526 µM
- CC50 [1]: 0.441 µM
- GI50 (HT-29): 0.551 µM
- TGI (HT-29): 0.554 µM
- CC50 (HT-29): 0.642 µM
- GI50 (LoVo [2]): 0.34 µM
- TGI (LoVo [2]): 0.329 µM
- CC50 (LoVo [2]): 0.319 µM
- GI50 [3]: 0.633 µM
- LC50 (concentration giving 50% net cell kill) [3]: 0.977 µM
- TGI [3]: 0.81 µM
- GI50 (LoVo [4]): 0.244 µM
- TGI (LoVo [4]): 0.28 µM
- CC50 (LoVo [4]): 3.2 µM
- GI50 [5]: 0.503 µM
- GI50 ([5]; read-out: GI50): 0.598 µM
- CC50 [5]: 0.426 µM
- TGI (SK-BR-3): 0.298 µM
- GI50 (SK-BR-3; read-out: GI50): 0.35 µM
- CC50 (SK-BR-3): 1.03 µM
- LC50 (A549): 1.34 µM
- TGI (A549): 1.18 µM
- GI50 (A549): 1.04 µM
- GI50 (DU-145): 0.788 µM
- GI50 (DU-145; read-out: GI50): 0.69 µM
- CC50 (DU-145): 0.839 µM
- TGI (SK-MEL-28): 1.06 µM
- GI50 (SK-MEL-28): 1.01 µM
- CC50 (SK-MEL-28): 1.1 µM
- GI50 (LNCaP): 1.07 µM
- TGI (LNCaP): 1.17 µM
- CC50 (LNCaP): 1.26 µM

SMILES: C/C=C1\NC(=O)[C@H](Cc2ccccc2)NC(=O)[C@@H](C(C)C)NC(=O)[C@@H]([C@H](C)CC)NC(=O)[C@H](NC(=O)[C@H](NC(=O)[C@H](CCCN)NC(=O)[C@H]2CCCN2C(=O)[C@H](NC(=O)[C@@H](NC(=O)[C@@H]2CCCN2C(=O)[C@H](NC(=O)CCCC(C)C)C(C)C)C(C)C)C(C)C)[C@H](C)CC)[C@H](C)OC(=O)[C@H](C(C)C)NC1=O
- CC50 (HeLa): 0.967 µM
- GI50 (K562): 1.48 µM
- TGI (K562): 1.69 µM
- CC50 (K562): 1.92 µM
- GI50 (PANC-1): 5.14 µM
- TGI (PANC-1): 4.52 µM
- CC50 (PANC-1): 2.28 µM
- GI50 [1]: 0.28 µM
- GI50 ([1]; read-out: GI50): 4.52 µM
- CC50 [1]: 0.585 µM
- GI50 (HT-29): 4.63 µM
- TGI (HT-29): 4.48 µM
- CC50 (HT-29): 4.31 µM
- GI50 (LoVo [2]): 2.86 µM
- TGI (LoVo [2]): 2.33 µM
- CC50 (LoVo [2]): 0.396 µM
- LC50 (concentration giving 50% net cell kill) [3]: 0.934 µM
- GI50 (LoVo [4]): 4.66 µM
- TGI (LoVo [4]): 4.05 µM
- CC50 (LoVo [4]): 3.38 µM
- CC50 [5]: 0.92 µM
- CC50 (SK-BR-3): 0.302 µM
- LC50 (A549): 4.69 µM
- TGI (A549): 1.53 µM
- GI50 (A549): 1.61 µM
- CC50 (DU-145): 1.43 µM
- TGI (SK-MEL-28): 2.33 µM
- GI50 (SK-MEL-28): 2.44 µM
- CC50 (SK-MEL-28): 1.67 µM
- CC50 (LNCaP): 0.982 µM
